Test results published in PMC7425103 (Drug Design, Development and Therapy, 2020).

Experiments:
Type in all cases: cell-based, human
[1] = test system: MCF-7 (breast cancer) cell line; test: MTT anticancer; conditions: ratio of IC50 values vs reference CA-4
How it was run: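 ATCC MCF-7 cells were grown in DMEM with 10% FBS and penicillin/streptomycin. After trypsin detachment they were seeded at 1000–2000 cells/well and held 34 hours at 37°C in 5% CO2. Test compound was added at 0.1, 1, 10, 25 and 100 μM for 72 hours. Then 5% MTT was added for 2 h at 37°C, formazan was dissolved in isopropanol, and absorbance was read at 570 nm. Viability was expressed as % of control and IC50 derived by curve fitting.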

[2] = test system: Hep G2 (hepatocellular liver carcinoma) cell line; test: MTT anticancer; conditions: ratio of IC50 values vs reference CA-4
[3] = test system: MCF-7 cell line; test: Cell cycle analysis by DNA flow cytometry; conditions: MCF-7, at IC50
[4] = test system: MCF-7 cell line; test: Annexin V-FITC/PI staining apoptosis assay; conditions: MCF-7, at IC50, 24 hours
How it was run: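 MCF-7 cells were seeded at 4 x 10^6/well and exposed to the test compound for 24 hours. Cells were washed three times with ice-cold PBS and resuspended in PBS. They were then stained with Annexin V-FITC and PI from a kit for 15 minutes at room temperature in the dark, and analysed by flow cytometry.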

COc1cc(/C=C/C(=O)c2ccc(NC(=O)c3ccccc3CN3C(=O)c4ccccc4C3=O)cc2)cc(OC)c1OC [Compound 7j, (E)-2-((1,3-Dioxoisoindolin-2-Yl)Methyl)-N-(4-(3-(3,4,5-Trimethoxyphenyl)Acryloyl)Phenyl)Benzamide]
fold anticancer activity relative to CA-4, MCF-7 [1]: 2.57 fold | fold anticancer activity relative to CA-4, Hep G2 [2]: 4.51 fold | apoptosis at preG1 phase, times higher than entinostat [3]: 1.04 times | cell accumulation percentage at G2/M phase, fold higher than CA-4 [3]: 1.05 fold | percentage of cells at G2/M, folds higher than entinostat [3]: 1.53 fold | cell necrosis, fold increase compared to untreated control [4]: 2.09 fold | early apoptotic cell population, fold more than untreated control [4]: 14.36 fold | late apoptotic cells population, folds increase vs untreated control [4]: 44.60 fold
